High-throughput results from PubChem BioAssay.
ABCB1 inh – human ABCB1 inhibition, ABCG2 as counter-screen; hit rate 0.067% among 190,000; inhibition, % at 6.6 µM; P08183; CCRF-Adr cells, JC-1 efflux, flow cytometry; in the data active means inhibition above about 40%;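 further: 0% = vehicle and 100% = reference inhibitor; higher value means more JC-1 retained so stronger ABCB1 efflux block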
ABCG2 block – blocks JC-1 efflux by human ABCG2 transporter | Q9UNQ0 | IgMXP3 cells, flow cytometry | inhibition, % at 6.6 µM | hit rate 0.1% among 190,000 | AID 1325;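 active means inhibition above 80%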;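 further: 0% = DMSO and 100% = nicardipine control wells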
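material = IgMXP3 (ABCG2) plus far-red-tagged CCRF-Adr (ABCB1) cells | amount = 3 million cells/mL, equal mix of both lines | also added = JC-1 transporter substrate | dosing = one concentration, 6.6 µM final | schedule = 10 min at 25 °C | measured by = flow cytometric JC-1 green MFI at 530 nm | read-out basis = percent efflux inhibition, scaled nicardipine 100% to DMSO 0%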
EP2 mod – modulates human prostaglandin E2 receptor EP2 signaling. P43116. EP2-expressing cells, cAMP HTRF FRET, PGE2 co-stimulation. induction, % at 25 µM. hit rate 0.83% among 260,000. AID 940;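 active means compounds whose cAMP rise, as percent of the full-agonist control response, exceeds 60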;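 further: rat C6 glioma line stably carrying human EP2 under a CMV promoter; the protocol text gives 20 µM as final concentration; 100% = response of wells given 1 µM PGE2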
RBBP9 inhibitor – blocks human serine hydrolase RBBP9 | recombinant RBBP9, FP-Rh probe fluorescence polarization | AID 1515 | inhibition, % at 7.94 µM | O75884 | hit rate 0.2% among 220,000;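 active means inhibition above the campaign mean of all tested compounds plus 3 SD, cut at about 14% in these data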;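 further: plate controls were DMSO wells with RBBP9 for no effect and wells lacking RBBP9 protein for full effect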
Target sequence (O75884 whole entry, looked up): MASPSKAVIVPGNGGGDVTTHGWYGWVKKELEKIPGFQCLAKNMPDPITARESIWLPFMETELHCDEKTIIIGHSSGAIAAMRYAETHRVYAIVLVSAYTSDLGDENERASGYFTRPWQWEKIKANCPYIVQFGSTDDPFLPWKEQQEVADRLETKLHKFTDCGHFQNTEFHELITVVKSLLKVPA
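System: RBBP9 protein / Quantity: 2.5 µM RBBP9 dispensing solution, before mixing / Also added: Serine-hydrolase probe FP-Rh, 375 nM pre-mixing / Dosing: 7.94 µM single dose, 0.794% DMSO / Timing: enzyme-compound preincubation 30 min, then probe labeling 45 min, 25 °C / Signal: FP readout at 525/598 nm / Controls: DMSO-treated enzyme wells and wells lacking RBBP9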
PGE2 EP2 inh – EP2 receptor (human) inhibition; P43116; C6 glioma cells expressing human EP2, cAMP TR-FRET; cells stimulated with saturating PGE2; inhibition, % at 25 µM; hit rate 0.52% among 260,000;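 active means percent inhibition above 40 after rounding to a whole number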;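 further: rat C6 glioma host cells with rolipram phosphodiesterase inhibitor present; the protocol text gives 20 µM as final concentration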
Starred values were filed as active, the others as inactive; ! = a repeat was not active. Only some compounds are listed: those with a hit (about 1.5% of all), similar ones and a draw of the others.

Results for C=CCc1cc(CN2CCC(C(=O)c3cccnc3)CC2)cc(OC)c1OC ?
EP2 mod: 72*; PGE2 EP2 inh: 8

How did COCCN(CC(=O)NC1CCCC1)C(=O)c1nsc(Cl)c1Cl do in these assays?
EP2 mod: 10; PGE2 EP2 inh: 6

How did CC(C)C(=O)N1CCN(c2ccc(NC(=O)c3ccc([N+](=O)[O-])o3)cc2Cl)CC1 do in these assays?
ABCB1 inh: 4; ABCG2 block: 8; EP2 mod: -46; RBBP9 inhibitor: -4; PGE2 EP2 inh: 116*

How did CCn1c(=O)c(C(=O)NCc2ccc(OC)c(OC)c2)c(O)c2ccccc21 do in these assays?
ABCB1 inh: 1; ABCG2 block: 12; EP2 mod: 61*!; RBBP9 inhibitor: -2; PGE2 EP2 inh: 10

How did Cc1ccccc1C(=O)N1CCN(c2ccc(NC(=O)c3ccc([N+](=O)[O-])o3)cc2)CC1 do in these assays?
EP2 mod: -154; PGE2 EP2 inh: 130*

Results for CC(=O)N[C@@H]1[C@@H](C(O)[C@H](O)CO)O[C@](O)(C(=O)O)C[C@@H]1O (some centres not stated) ?
EP2 mod: 6; PGE2 EP2 inh: 10

How did O=C(CCCl)N1c2ccccc2Sc2ccccc21 do in these assays?
EP2 mod: 70*; PGE2 EP2 inh: 6

Results for COc1cccc(NC(=O)CSc2nnc3c4c(C)c(C)sc4ncn23)c1 ?
EP2 mod: -3; PGE2 EP2 inh: 11

How did Cc1cc([N+](=O)[O-])ccc1NC(=O)c1ccco1 do in these assays?
ABCB1 inh: 0; ABCG2 block: 13; EP2 mod: 29; RBBP9 inhibitor: -8; PGE2 EP2 inh: 2

Results for Cn1c(=O)[nH]c(=O)c2c1nc(NN)n2CC(O)COc1ccc(Br)cc1 (configuration not stated) ?
EP2 mod: -41; PGE2 EP2 inh: 25

Results for N#C/C(=C\c1ccc(F)cc1)c1nc(-c2ccco2)cs1 ?
ABCB1 inh: -1; ABCG2 block: -9; EP2 mod: 61*; RBBP9 inhibitor: -4; PGE2 EP2 inh: 9

How did CCN1CCN(c2ccc(NC(=O)c3ccc([N+](=O)[O-])o3)cc2)CC1 do in these assays?
EP2 mod: -137; PGE2 EP2 inh: 95*

Results for CCCn1c(=O)c(C(=O)NCCc2ccc(OC)cc2)c(O)c2ccccc21 ?
EP2 mod: 71*; PGE2 EP2 inh: 9

Results for O=c1[nH]c(=S)[nH]c2c1CN(CCCN1CCOCC1)CN2 ?
EP2 mod: -42; PGE2 EP2 inh: 102*

How did CC1=CC(C)(C)n2c(O)c(N=N)c3c(C)c(C)cc1c32 do in these assays?
EP2 mod: 76*; RBBP9 inhibitor: -4; PGE2 EP2 inh: 5

What do the screens show for `CS(=O)(=O)c1ccc2nc(NC(=O)COc3ccccc3Cl)sc2c1`?
EP2 mod: -59; PGE2 EP2 inh: 8

Results for CC(=O)c1sc(NS(=O)(=O)c2ccccc2)nc1C ?
EP2 mod: 39; PGE2 EP2 inh: 14

How did Cc1ccc2c(c1)-c1c(ssc1=S)C(C)(C)N2C(=O)CSC1=NCCS1 do in these assays?
ABCB1 inh: 1; ABCG2 block: 1; EP2 mod: 45; RBBP9 inhibitor: -4; PGE2 EP2 inh: 8

Results for CCN(CC)c1nc2cc(C)ccc2cc1/C=C(\C#N)C(N)=O ?
ABCB1 inh: 0; ABCG2 block: 2; EP2 mod: 63*; RBBP9 inhibitor: -1; PGE2 EP2 inh: 6

How did Oc1cccc(Nc2nc(O)c(/C=C3\C=Nc4ccccc43)s2)c1 do in these assays?
EP2 mod: -44; RBBP9 inhibitor: 17*; PGE2 EP2 inh: 20

What do the screens show for `CC(C)C(=O)N1CCN(c2ccc(NC(=O)COc3ccccc3Cl)cc2)CC1`?
EP2 mod: -83; PGE2 EP2 inh: 15

Results for COC(=O)C1=CC(C(=O)c2cccs2)=NN(c2ccc(OC)cc2)C1C(=O)OC (configuration not stated) ?
ABCB1 inh: 0; ABCG2 block: -1; EP2 mod: 63*; RBBP9 inhibitor: -6; PGE2 EP2 inh: 10

What do the screens show for `COc1ccc(-n2c(SCC(=O)Nc3cc(OC)ccc3OC)nnc2-c2cccnc2)cc1`?
EP2 mod: -9; PGE2 EP2 inh: 9

What do the screens show for `COC(=O)c1cc2c(C)c(C)c3ccccn3c-2c1C(=O)OC`?
ABCB1 inh: 1; ABCG2 block: 3; EP2 mod: -7; RBBP9 inhibitor: -4; PGE2 EP2 inh: 25
